# OX1R antag-1 – blocks the human orexin 1 receptor | O43613 | CHO/OX1R cells, Fluo-8 calcium fluorescence, orexin A | inhibition, % at 5 µM | actives 0.43% (n = 330,000) | AID 434989;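 active = inhibition above its plate's threshold, mean inhibition of all tested compounds on the plate plus 3 SD, cut at about 37% in these data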;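 also: 0% = orexin A challenge wells and 100% = SB-334867-A antagonist wells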
# Target sequence (O43613 whole entry, looked up): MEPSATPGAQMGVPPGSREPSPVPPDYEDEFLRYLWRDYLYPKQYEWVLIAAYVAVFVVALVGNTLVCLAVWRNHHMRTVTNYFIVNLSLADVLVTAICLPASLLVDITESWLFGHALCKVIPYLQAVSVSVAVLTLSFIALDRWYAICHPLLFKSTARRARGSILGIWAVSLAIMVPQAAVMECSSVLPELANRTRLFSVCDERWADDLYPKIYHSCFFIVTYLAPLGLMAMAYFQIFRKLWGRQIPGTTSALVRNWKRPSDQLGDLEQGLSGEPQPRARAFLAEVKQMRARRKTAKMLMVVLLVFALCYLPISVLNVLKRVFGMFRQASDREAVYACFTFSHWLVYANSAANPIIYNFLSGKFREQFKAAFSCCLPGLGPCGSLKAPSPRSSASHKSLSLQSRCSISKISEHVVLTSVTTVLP
# M1 PAM parental – nonselective activator or artifact in parental CHO-K1 calcium assay. ATP EC20, Fluo-8 calcium fluorescence; 0% at ATP EC20, 100% at ATP max. activation, % at 3 µM. actives 0.02% (n = 360,000);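 active = activation above the run cutoff, the mean activation of all test compounds plus 3 SD, cut at about 40% in these data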;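 also: peak over basal fluorescence ratio in a 140 s read after ATP addition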
# OX1R antag-2 – antagonists of human orexin 1 receptor (OX1R) | AID 485270 | inhibition, % at 6.6 µM | OX1R-expressing cells, FRET antagonist read-out | actives 1.8% (n = 330,000) | O43613; in the data active = inhibition mostly above about 38%, no sharp cut-off; inactive = mostly below about 40%;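 also: 0% = agonist challenge alone and 100% = reference antagonist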
# CHO-K1 Ca antag – nonselective inhibitor or artifact in parental CHO-K1 cells; inhibition, % at 3 µM; actives 0.6% (n = 360,000); ATP-induced calcium, Fluo-8 fluorescence;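 active = inhibition above a per-plate cutoff, the plate's mean sample inhibition plus 3 SD, cut at about 24% in these data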;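 also: 0% = DMSO plus EC80 ATP and 100% = DMSO alone without ATP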
# CHO-K1 Ca ag – counter-screen for M1 agonists: effect in parental CHO-K1 cells. Fluo-8 calcium fluorescence; scaled to maximal ATP response, vehicle zero. actives 0.48% (n = 360,000). AID 602248. activation, % at 3 µM; in the data active = activation above about 15%;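 also: untransfected CHO-K1 host cells lacking M1 receptor as counterscreen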
# CHO parental Ca – counter-screen for OX1R antagonists: effect in parental CHO cells | parental CHO-K1, ATP-induced calcium, Fluo-8 fluorescence | inhibition, % at 5.6 µM | actives 0.63% (n = 330,000);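 active = inhibition above that plate's mean sample inhibition plus 3 SD, cut at about 26% in these data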;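 also: 0% = ATP-challenged DMSO wells and 100% = DMSO wells without ATP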
#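 Assay system: untransfected parental CHO cell line. Also added: ATP agonist challenge. Dosing: one dose, 5.6 µM nominal. Measured by: Fluo-8 fluorescence. Read-out: % inhibition. Benchmarks: ATP wells versus no-ATP DMSO wells. Repeats: no replicates.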
# The depositor's hits bear a star; · = no result shown. Rows were chosen to be rich in hits. Some 2.9% of all compounds tested hit in one or more screens of this group.
SMILES,OX1R antag-1,M1 PAM parental,OX1R antag-2,CHO-K1 Ca antag,CHO-K1 Ca ag,CHO parental Ca
Cc1cc(C)nc(SCC(=O)c2cc3ccccc3oc2=O)n1,-24,17,19,-12,1,-17
COc1cc(C(=O)Nc2nnc(CC(C)C)s2)c([N+](=O)[O-])cc1OC,-12,-8,23,9,-1,0
Cc1cc(/C=C2\NC(=S)N(C)C2=O)ccc1N1CCCC1,72*,-18,26,60*,76*,53*
CC(Sc1nnc(CN2CCCC2)n1Cc1ccccc1)C(=O)Nc1ccc(F)cc1Cl (centres undefined),·,-19,·,24*,-1,·
CCCNC(=O)C(Cc1ccccc1C)NC(=O)c1ccc(C(F)(F)F)cc1 (centres undefined),-54,16,3,-13,1,-2
Cc1ccsc1/C=N/N1CCN(Cc2ccccc2)CC1,-24,15,7,1,0,-19
CCc1ccc(OCC(=O)NNC(=O)c2cc3ccccc3o2)cc1,-1,19,9,-10,2,53*
COc1ccc(CCNC(=O)CCCc2ccccc2)cc1OC,-18,23,4,-11,1,-7
C[n+]1ccc(/C=C/c2ccccc2O)c2ccccc21,-15,-9,72*,3,0,-10
O=C(NC(NC(=S)Nc1ccccc1Cl)C(Cl)(Cl)Cl)c1cccc(Cl)c1 (centres undefined),19,-1,46,24*,14,4
O=C1c2cccc3c(Cl)ccc(c23)C(=O)N1O,53*,-1,52*,-15,-1,27
O=C(NC(Sc1ccc(Cl)cc1)C(=O)O)c1ccccc1 (centres undefined),·,-8,·,5,0,·
O=C(N/N=C/c1cccc2ccccc12)C(=O)N1CCCC1,-17,3,5,-7,0,-9
CCCCc1nc(NCCO)c(C#N)c2c1CCCC2,-40,-8,15,1,1,50*
O=C(N/N=C/c1ccc2nccnc2c1)c1ccncc1,-5,13,55*,-15,2,-7
COc1ccc(C(=O)c2nccc3cc(OC)c(OC)cc23)cc1OC,-25,0,69*,-5,0,-6
O=C(COc1cccc([N+](=O)[O-])c1)NN1C(=O)c2ccccc2C1=O,4,-18,9,9,0,-1
CCCC(=O)Nc1nnc(S(=O)(=O)N(CC(C)C)c2ccccc2)s1,-5,2,12,3,1,0
Cc1ccc(C(=O)N(CC(C)C)c2c(N)n(Cc3ccccc3)c(=O)[nH]c2=O)o1,-6,10,0,-13,0,-10
CCOCCCNC(=O)CCn1nc(-c2ccc(Cl)cc2)ccc1=O,-15,6,-2,-6,2,-9
CCCCNC(=O)C1(C)CCC(=O)N1CCc1c[nH]c2ccccc12 (centres undefined),·,7,·,8,1,·
Clc1nc(Nc2ccc(N3CCOCC3)cc2)c2ccccc2n1,-4,-7,70*,-13,2,-9
O=C1NC[C@H](CCCCN2C[C@H](Cc3ccccc3)N(Cc3ccccc3)C(=O)C2=O)N(CCc2ccccc2)C1=O,·,3,·,-16,0,·
N#Cc1cccc2cccc(S(=O)(=O)N3CCOCC3)c12,4,-12,8,26*,4,-9
CCOC(=O)CNC(=O)N1CCCC(N(C)CCc2ccccc2)C1 (centres undefined),-17,12,1,-5,0,-13
SMILES,OX1R antag-1,M1 PAM parental,OX1R antag-2,CHO-K1 Ca antag,CHO-K1 Ca ag,CHO parental Ca
Cc1ccc(S(=O)(=O)c2nc(S(C)(=O)=O)sc2N2CCC3(CC2)OCCO3)cc1,-12,9,29,-13,2,-8
COc1ccc(C2(C)NC(=O)N(CC(=O)Nc3ccc(-c4nc5ccc(C)cc5s4)cc3)C2=O)cc1 (centres undefined),25,0,6,1,0,29*
Cc1cc(C)nc(/N=C(\N)Nc2ccc(S(=O)(=O)Nc3nc(C)cc(C)n3)cc2)n1,-15,·,32,·,·,-16
Cn1c(N)c(C(=O)COC(=O)c2cc(S(=O)(=O)N3CCCCC3)ccc2Cl)c(=O)n(C)c1=O,-22,18,10,-13,4,-34
COc1ccc(CN2CCNC(=O)C2CC(=O)N2CCCN(C(C)=O)CC2)c(OC)c1 (centres undefined),-9,-5,3,-3,7,-12
Cc1ccc(CN2C(=O)N/C(=C\c3ccc(N4CCOCC4)cc3)C2=O)cc1,-19,22,15,-8,1,-15
CCN(CC(=O)Nc1ccc(OC)cc1)C(=O)Cc1cccs1,-7,-8,4,11,0,-8
CCOc1ccccc1CNC(=O)c1cc2oc3ccccc3c2n1CC,-14,24,53*,-12,1,-13
CS(=O)c1nc(-c2ccc(Br)cc2)cc(-c2ccccc2)c1C#N (centres undefined),81*,-11,23,16,1,84*
Cc1ccc(S(=O)(=O)N2C[C@H]3[C@H]4C(=O)N(c5ccccc5)C(=O)[C@H]4C[C@H](OC(=O)Nc4cccs4)[C@@]3(O)C2)cc1,·,-8,·,-3,0,·
CCCCCCN=C1CC(C)(C)CC(=O)/C1=C(/O)CCC,-31,1,9,-8,3,-27
CC(=O)N1CCCc2cc(S(=O)(=O)N3CCCC(C(=O)N4CCN(c5ccccc5)CC4)C3)ccc21 (centres undefined),7,11,21,-4,16*,8
COc1ccc(N=Cc2c(O)cc(C)oc2=O)cc1,-15,1,57,16,16*,-11
CCN(CC(=O)Nc1ccccc1C(F)(F)F)C(=O)/C=C/c1ccc(Cl)c([N+](=O)[O-])c1,-22,5,13,4,0,-9
O=C(CNC(=O)N1CC(=O)Nc2ccccc21)NCc1ccccc1Cl,-6,14,10,-16,0,12
CCCN=C1CC(C)(C)CC(=O)/C1=C(/O)CCC,-17,16,10,4,18*,-16
Fc1cccc(CNc2ncnc3cc(Cl)ccc23)c1F,-18,4,23,23,15*,-3
CCN(CC(O)CON=C1c2ccccc2-c2ccccc21)S(=O)(=O)c1ccc(Cl)cc1 (centres undefined),-3,21,31,-14,3,-5
CN(C)c1cccc(C(=O)OCC(=O)Nc2ccccc2Sc2ccccc2)c1,-30,-14,17,31*,-1,6
COc1ccccc1-c1cnc(C(O)c2ccc(F)cc2C)[nH]1 (centres undefined),·,3,·,2,1,·
c1ccc(Oc2ccc(-c3ccnc4nc(N5CCOCC5)nn34)cc2)cc1,-11,1,15,14,1,-19

# High-throughput results from PubChem BioAssay.
